Source: PubChem
Runt-CBFb FRET = Runt domain-CBFb interaction inhibition. 0.46% of 220,000 active. AID 1496. Cerulean-Runt/Venus-CBFb FRET ratio 530/480, 1 h. inhibition, % at 20 µM;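 active means inhibition over about 50% at 20 µM in the single-dose screen, limit read from the data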
Target sequence (Q01196 whole entry, looked up, the tested form may be a part): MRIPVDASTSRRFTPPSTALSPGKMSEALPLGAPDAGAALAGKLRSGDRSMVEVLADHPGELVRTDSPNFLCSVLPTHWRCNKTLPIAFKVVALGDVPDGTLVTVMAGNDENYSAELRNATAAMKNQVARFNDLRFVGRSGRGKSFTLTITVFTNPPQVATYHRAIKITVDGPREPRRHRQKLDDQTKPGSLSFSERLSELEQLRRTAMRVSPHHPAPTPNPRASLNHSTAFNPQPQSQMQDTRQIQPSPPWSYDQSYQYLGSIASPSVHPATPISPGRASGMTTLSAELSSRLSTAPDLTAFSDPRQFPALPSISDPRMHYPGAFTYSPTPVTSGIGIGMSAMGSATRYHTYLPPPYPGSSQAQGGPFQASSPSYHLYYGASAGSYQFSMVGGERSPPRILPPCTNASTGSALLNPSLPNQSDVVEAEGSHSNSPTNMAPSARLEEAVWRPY
Target sequence (Q13951 whole entry, looked up, the tested form may be a part): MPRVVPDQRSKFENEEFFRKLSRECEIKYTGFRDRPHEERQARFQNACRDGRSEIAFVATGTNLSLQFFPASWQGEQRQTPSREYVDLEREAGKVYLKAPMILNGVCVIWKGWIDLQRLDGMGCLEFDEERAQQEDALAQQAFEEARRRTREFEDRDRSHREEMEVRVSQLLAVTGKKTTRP
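Measured by: fluorescence energy transfer, 422 nm excitation, 530/480 nm emission; test system: Cerulean-tagged RUNX1 Runt domain (FRET donor) fusion protein; buffer or medium: Tris pH 7.5 buffer with BSA; compound: one dose, 20 µM compound, 1% DMSO; times: two 1 h room-temperature incubations shielded from light; benchmarks: unlabeled CBFb 5 µM, positive control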
Runt-SMMHC FRET = inhibitors of human RUNX1 Runt domain binding to CBFb-SMMHC; Cerulean-Runt/Venus-CBFb-SMMHC FRET ratio 530/480, 1 h; inhibition, % at 20 µM; 0.74% of 220,000 active; Q01196+Q13951;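 active means mean inhibition across duplicate retests at 20 µM reaching about 50%, limit read from the data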;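 further: inhibitors lower the FRET ratio by blocking Runt binding to CBFb-SMMHC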
CaV13 ICDI inh = Disruptors of the CACNA1D IQ motif to Ca2+-dependent inactivation inhibitor domain association, primary screening, Förster resonance energy transfer in intact living … | HEK cells, CFP/YFP FRET ICDI-IQ, plate reader, 10 min; percent FRET-ratio fall versus neutral wells | inhibition, % at 12.3 µM | 0.098% of 340,000 active | AID 743397;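 active means mean replicate inhibition of at least 30% and at least 1% of replicates passing that level; inconclusive means only one of the two criteria is met; inactive means neither criterion is met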
RanGTP-Impb inh = inhibitors of RanGTP-importin-beta interaction, primary screen, biochemical, FRET, CFP-Ran, YFP-importin-beta, homogeneous. cell-free CFP-Ran/YFP-importin-beta FRET ratio. 1.1% of 300,000 active. inhibition, % (no concentration beside the values);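 active means more than half of the replicate wells show a fall in the fluorescence ratio signal beyond about 16%, limit read from the data, passing the limit was not always enough; inconclusive means exactly half of the replicate wells pass the set limit; inactive means fewer than half of replicates pass the limit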
Hck-Nef inh = blocks Nef-activated human Hck kinase | inhibition, % at 20 µM | Recombinant Hck-YEEI plus Nef, Z-Lyte FRET kinase assay | AID 463187 | P08631 | 0.68% of 220,000 active;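 active means Hck-Nef kinase inhibition above about 50%, limit read from the data; inactive means inhibition below that limit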
Hits are given with their value; - = inactive; ? = inconclusive; . = no result given; + = active, no number. Hits are enriched below; roughly 1.5% of the tested compounds scored in any of these assays.

SMILES	Runt-CBFb FRET	Runt-SMMHC FRET	CaV13 ICDI inh	RanGTP-Impb inh	Hck-Nef inh
CCOCCCNC(=S)N1CCCN(c2nc3cc(C)ccc3cc2C#N)CC1	-	76	-	-	-
CCN1C(=O)/C(=C2/Sc3ccccc3N2CC)SC1=S	.	.	-	?	.
CC(=O)c1c(C)cc(C)c(CSc2ccccn2)c1C	.	.	-	-	.
CCOC(=O)c1c(NC(=O)CN2C(=O)C(=O)N(CC(C)C)C2=O)sc(C)c1CC	.	.	-	-	.
CON(C)S(=O)(=O)c1cccc(C(=O)Oc2ccc(N(C)S(=O)(=O)c3ccccc3)cc2)c1	.	.	-	-	.
CCCCN(CCCC)c1nc2ccccc2nc1NS(=O)(=O)c1ccc(NC(C)=O)cc1	-	70	-	-	-
CC(=O)N(c1cc(C)ccc1C)c1ccccc1[N+](=O)[O-]	.	.	-	.	.
COc1ccccc1N1CCN(Cc2cccs2)CC1	-	-	-	-	-
CCN1CCS/C1=C/C=C/C1=[N+](CC)CCS1	139.6	120.5	.	-	-
CC1=NN(C(=O)COc2ccc(C)c(C)c2)C(O)(c2ccccc2)C1 (centres undefined)	-	-	-	22	-
O=c1ccc2cc(O)c(O)cc2o1	-	73	-	81	-
CC1CCCC(C)N1C(=O)Cn1cnc2cc([N+](=O)[O-])ccc2c1=O (centres undefined)	-	-	-	?	-
CC(C)CC1c2[nH]c3ccccc3c2CCN1C(=O)c1cnccn1 (centres undefined)	-	-	-	-	-
CC(C)CC(=O)NC(Nc1ccccc1F)C(Cl)(Cl)Cl (centres undefined)	-	-	.	-	-
N#CC1(C#N)CC(C=O)=C(N)C1(C#N)CC(=O)c1ccc(F)cc1 (centres undefined)	-	51.0	-	32.9	-
COc1ccc(OC)c(NC(=O)c2ccccc2SC)c1	-	-	-	-	-
CCCCCNC(=O)C(C#N)c1nc2ccccc2nc1N1CCCC1 (centres undefined)	-	-	.	20.0	-
Cc1cc(C)c2cc(C#N)c(N3CCCC3)nc2c1	-	-	-	.	-
Cc1cccc(CN2CCc3c(OCC(=O)N4CCCc5ccccc54)cccc3C2=O)c1	-	-	-	21.9	-
NNc1nc2sc3c(c2c(=O)n1Cc1ccccc1)CCC3	-	-	-	-	-
CN1/C(=C\C(=S)NC(=O)c2cccc(Br)c2)C(C)(C)c2ccccc21	-	-	-	-	-
O=C1/C(=C\c2ccco2)NC(=S)N1c1ccccc1	-	-	-	-	52.7
O=C(Nc1ccc2c(c1)OCCO2)c1ccc(NC(=O)C2CCCO2)cc1 (centres undefined)	-	-	93	-	-
COc1cccc2c(=O)c3cccc(N)c3[nH]c12	-	.	-	127.2	-
Cc1oc2cc3oc(=O)c(CCC(=O)NC4CC4)c(C)c3cc2c1C	.	.	.	-	.
SMILES	Runt-CBFb FRET	Runt-SMMHC FRET	CaV13 ICDI inh	RanGTP-Impb inh	Hck-Nef inh
COc1ccc(C2c3ccc(O)cc3Oc3ncn4nc(-c5ccccn5)nc4c32)cc1OC (centres undefined)	-	-	-	-	-
Cc1onc(-c2c(F)cccc2Cl)c1C(=O)Nc1sc2c(c1C(N)=O)CCC2	-	-	-	60.6	-
CCCn1nc(NC(=O)COC)c2cc3cccc(C)c3nc21	.	.	-	38	.
COc1ccc(NC(=O)C2C3C=CC4(O3)C2C(=O)N(CCCN2CCCC(C)C2)C4C(=O)NC2CCCCC2)cc1 (centres undefined)	.	.	-	-	.
CCOC(=O)c1sc(Nc2nc3ccc(OC)cc3s2)cc1C	-	62	-	-	-
C=CCOc1c(Br)cc(C2C3=C(CCCC3=O)N(C)C3=C2C(=O)CCC3)cc1OCC	95.6	.	-	101.4	53.3
Cc1nnc(Sc2c(N)n(C)c(=O)[nH]c2=O)s1	-	-	-	18.9	-
N=c1sccn1CC(=O)NCc1ccc(Cl)cc1Cl	-	-	-	-	-
COC(=O)C1C(O)CCC2CN3CCc4c([nH]c5ccccc45)C3CC21 (centres undefined)	-	70.8	.	64.5	-
CC1CC(C)CN(C(=O)c2cc(S(=O)(=O)N3CCCCC3)ccc2Cl)C1 (centres undefined)	.	.	-	-	.
COc1cccc(/C=N/NC(=O)c2ccc3nc[nH]c3c2)c1O	-	-	-	-	-
O=c1ccc2cc3ccoc3cc2o1	.	.	.	-	.
CCN1CCS/C1=C\C=C\C1=[N+](CC)CCS1	128.1	.	84.1	-	-
Oc1c(C=NCc2ccccc2)sc2ccccc12	-	64.1	-	?	-
Cc1cc(OCc2ccc(C(=O)n3cccn3)o2)ccc1Cl	-	-	.	67	-
CCN(CC)S(=O)(=O)c1cccc(C(=O)/C=C2/N(C)c3ccccc3C2(C)C)c1	-	-	-	27.3	-
Cc1ccc(C2C3=C(CC(C)(C)CC3=O)N(CCN3CCOCC3)C3=C2C(=O)CC(C)(C)C3)cc1	-	79.3	.	124.5	-
CCN(CC)c1ccc2cc(C(=O)NNC(=O)c3ccc(S(=O)(=O)N4CCCCC4)cc3)c(=O)oc2c1	66.1	63.2	-	118.8	-
COc1ccccc1N1CCN(C2CCC(C)CC2)CC1 (centres undefined)	.	.	50.1	-	.
C/C(N)=C(/C#N)C(=O)CSc1nc2ccccc2c(=O)n1CCCOC(C)C	-	-	-	-	-
CC1CCCN(CC(O)CN2CCN(CC(O)CN3CCCC(C)C3)C(C)C2)C1 (centres undefined)	.	.	-	.	.
COc1cccc2c1OC1(N3CCOCC3)CCCCC1C2C[N+](=O)[O-] (centres undefined)	.	.	-	.	.
Cc1ccc(C(=O)NNC(=O)c2ccc(S(=O)(=O)N3CCCCC3)cc2)cc1	.	.	-	.	.
COCCNC(=O)CSCc1cc(C)cc(C)c1	-	-	-	-	-
CCOCCCn1c(=NC(=O)c2ccc(OC)c(OC)c2)c(C#N)cc2c(=O)n3cccc(C)c3nc21	106	143	.	86	-
SMILES	Runt-CBFb FRET	Runt-SMMHC FRET	CaV13 ICDI inh	RanGTP-Impb inh	Hck-Nef inh
CCN(C(=O)Cn1cnc2cc([N+](=O)[O-])ccc2c1=O)C1CCS(=O)(=O)C1 (centres undefined)	-	-	-	14	-
COc1ccccc1-n1cnc2cc(NCc3ccccc3O)ccc21	-	-	-	41.6	-
C=CCNc1nc(N2CCCCC2)c(C#N)c2c1CN(Cc1ccccc1)CC2	-	-	.	51.8	-
Cc1ccc[n+](-c2nc([O-])sc2C=O)c1	-	-	-	.	-
Nc1ncnc2c1ncn2[C@@H]1O[C@H](CNS(=O)(=O)c2cc3ccccc3s2)[C@@H](O)[C@H]1O	.	.	-	.	.
CC(=O)CN1Cc2ccccc2/C1=N\C(=O)Nc1ccccc1	-	-	-	-	-
CC1=NN(C(=O)COc2ccccc2)C(O)(c2ccccc2)C1 (centres undefined)	-	-	-	-	-
O=Nc1[nH]c(=O)c(/C=C(\O)c2ccccc2)nc1NO	.	.	-	-	.
CCc1cccc(Nc2c3c(nc4ncnn24)CCC3)c1	-	-	-	-	-
